IC50 and Activity data for 19 molecules are collected here from ChEMBL document CHEMBL1152957, “Synthesis and biological evaluation of novel 4-azaindolyl-indolyl-maleimides as glycogen synthase kinase-3beta (GSK-3beta) inhibitors” (Bioorg Med Chem, 2009).

Assay [1] concerns the target T1, Glycogen synthase kinase-3 beta (Homo sapiens, UniProt P49841). In words: Inhibition of recombinant GST-GSK3beta expressed in Escherichia coli BL21 (DE3).
Target sequence in this assay (P49841 whole entry): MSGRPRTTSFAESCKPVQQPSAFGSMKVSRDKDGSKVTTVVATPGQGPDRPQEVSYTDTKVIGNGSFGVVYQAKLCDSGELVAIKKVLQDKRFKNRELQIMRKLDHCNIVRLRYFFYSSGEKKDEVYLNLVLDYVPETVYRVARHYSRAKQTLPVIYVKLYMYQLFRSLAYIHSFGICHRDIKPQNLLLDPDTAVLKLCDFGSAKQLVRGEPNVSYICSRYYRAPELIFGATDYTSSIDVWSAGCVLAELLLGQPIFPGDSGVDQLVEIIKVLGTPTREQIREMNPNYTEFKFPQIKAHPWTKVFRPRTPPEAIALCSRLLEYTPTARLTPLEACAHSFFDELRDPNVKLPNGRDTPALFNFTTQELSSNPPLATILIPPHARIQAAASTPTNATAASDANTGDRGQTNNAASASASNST
In assay [2] the target is T1, Glycogen synthase kinase-3 beta. The experiment in a line: Inhibition of GSK3-beta in human SH-Sy5Y cells assessed as reduction of amyloid beta (25-35)-induced Tau hyperphosphorylation at Ser396 at 10 uM treated 1 hr before amyloid beta (25-35) challenge measured after 6 hrs by Western blotting. In kind it is cell-based. Put shortly:
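SH-SY5Y cells from ATCC kept in 1:1 DMEM:Ham's F12 with 10% FBS and penicillin/streptomycin under 5% CO2. Grown to about 80% confluence and serum-starved 12 h. Inhibitor added for 1 h, then amyloid beta 25–35 for 6 h. Lysed in SDS loading buffer and run on 10% SDS-PAGE. Western blot on PVDF with rabbit anti-Tau pS396 and ECL detection.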
Target sequence in this assay (P49841 whole entry, looked up): as the sequence (P49841 whole entry) above

Assay [3] deals with T2, Protein kinase C epsilon type (Homo sapiens, UniProt Q02156).
T2 sequence (Q02156 whole entry): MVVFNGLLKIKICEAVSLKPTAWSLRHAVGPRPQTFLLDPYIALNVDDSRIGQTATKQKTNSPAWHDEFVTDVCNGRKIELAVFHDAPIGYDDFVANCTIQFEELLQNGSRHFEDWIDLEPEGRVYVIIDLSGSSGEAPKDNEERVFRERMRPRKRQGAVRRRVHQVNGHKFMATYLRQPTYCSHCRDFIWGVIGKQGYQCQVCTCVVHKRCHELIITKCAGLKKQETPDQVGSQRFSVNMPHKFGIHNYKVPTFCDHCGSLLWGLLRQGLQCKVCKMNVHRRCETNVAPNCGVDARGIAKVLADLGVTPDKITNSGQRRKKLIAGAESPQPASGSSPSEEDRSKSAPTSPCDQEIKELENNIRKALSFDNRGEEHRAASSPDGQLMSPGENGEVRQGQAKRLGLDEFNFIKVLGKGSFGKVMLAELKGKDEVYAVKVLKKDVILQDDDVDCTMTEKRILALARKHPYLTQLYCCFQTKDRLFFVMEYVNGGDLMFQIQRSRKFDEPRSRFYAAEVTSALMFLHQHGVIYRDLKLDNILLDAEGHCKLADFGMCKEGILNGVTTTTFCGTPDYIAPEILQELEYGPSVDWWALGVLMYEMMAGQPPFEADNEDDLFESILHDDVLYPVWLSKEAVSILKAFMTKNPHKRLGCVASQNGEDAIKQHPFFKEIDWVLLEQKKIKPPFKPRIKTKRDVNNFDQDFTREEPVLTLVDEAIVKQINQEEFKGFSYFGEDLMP
The experiment in a line: Inhibition of recombinant PKCE expressed in Bac-to Bac baculovirus system.

Assay [4] addresses T3, Inhibitor of nuclear factor kappa-B kinase subunit beta (Homo sapiens, UniProt O14920).
T3 sequence (O14920 whole entry): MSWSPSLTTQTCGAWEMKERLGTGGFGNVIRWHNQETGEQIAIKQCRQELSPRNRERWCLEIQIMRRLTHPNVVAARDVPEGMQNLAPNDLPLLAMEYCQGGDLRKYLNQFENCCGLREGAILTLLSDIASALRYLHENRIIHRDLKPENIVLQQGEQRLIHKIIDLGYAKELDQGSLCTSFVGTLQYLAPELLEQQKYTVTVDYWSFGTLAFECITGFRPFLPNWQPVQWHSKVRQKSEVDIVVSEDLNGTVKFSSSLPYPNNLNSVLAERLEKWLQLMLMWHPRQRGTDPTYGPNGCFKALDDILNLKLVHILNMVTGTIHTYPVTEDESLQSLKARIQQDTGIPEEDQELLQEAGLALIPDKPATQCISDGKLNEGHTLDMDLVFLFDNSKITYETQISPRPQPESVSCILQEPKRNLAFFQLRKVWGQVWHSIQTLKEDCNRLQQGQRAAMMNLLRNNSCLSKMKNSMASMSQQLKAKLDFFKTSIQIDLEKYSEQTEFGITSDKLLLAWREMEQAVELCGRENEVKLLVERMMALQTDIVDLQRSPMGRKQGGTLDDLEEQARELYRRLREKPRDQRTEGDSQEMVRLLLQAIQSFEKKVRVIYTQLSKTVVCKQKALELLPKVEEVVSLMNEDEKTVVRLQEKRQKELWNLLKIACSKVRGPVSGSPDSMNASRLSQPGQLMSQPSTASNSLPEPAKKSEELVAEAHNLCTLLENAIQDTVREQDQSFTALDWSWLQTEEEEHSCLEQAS
In words: Inhibition of recombinant IKK2 expressed in Bac-to Bac baculovirus system.

The target of a further assay is T4, Aurora kinase A (Homo sapiens, UniProt O14965).
T4 sequence (O14965 whole entry): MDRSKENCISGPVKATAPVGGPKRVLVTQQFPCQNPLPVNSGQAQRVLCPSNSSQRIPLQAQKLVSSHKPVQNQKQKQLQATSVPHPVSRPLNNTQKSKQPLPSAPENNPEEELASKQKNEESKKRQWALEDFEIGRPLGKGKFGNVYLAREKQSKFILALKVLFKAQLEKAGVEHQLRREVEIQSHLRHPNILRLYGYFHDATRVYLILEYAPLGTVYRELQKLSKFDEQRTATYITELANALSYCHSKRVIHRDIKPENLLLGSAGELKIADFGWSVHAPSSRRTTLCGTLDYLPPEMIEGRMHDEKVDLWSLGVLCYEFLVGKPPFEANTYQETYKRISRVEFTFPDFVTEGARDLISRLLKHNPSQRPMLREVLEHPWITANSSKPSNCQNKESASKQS
The experiment in a line: Inhibition of recombinant Aurora A expressed in Escherichia coli.

For assay [5], the target named is Dual specificity mitogen-activated protein kinase kinase 1 (Homo sapiens, UniProt Q02750). The experiment in a line: Inhibition of recombinant MEK1 expressed in Escherichia coli.
Chain of Dual specificity mitogen-activated protein kinase kinase 1 (Q02750 whole entry): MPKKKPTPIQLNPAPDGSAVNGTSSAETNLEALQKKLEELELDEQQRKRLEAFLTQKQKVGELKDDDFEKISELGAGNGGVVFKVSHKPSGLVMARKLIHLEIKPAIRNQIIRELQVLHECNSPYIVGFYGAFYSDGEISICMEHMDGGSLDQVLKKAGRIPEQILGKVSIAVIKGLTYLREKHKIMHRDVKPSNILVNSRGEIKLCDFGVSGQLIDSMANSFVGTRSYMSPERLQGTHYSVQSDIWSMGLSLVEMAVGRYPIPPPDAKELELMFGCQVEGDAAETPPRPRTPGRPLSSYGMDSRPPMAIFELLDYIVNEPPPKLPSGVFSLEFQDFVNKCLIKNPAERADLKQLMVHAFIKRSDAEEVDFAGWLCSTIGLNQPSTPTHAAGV
Assay [6] concerns the target Mitogen-activated protein kinase 3 (Homo sapiens, UniProt P27361). In words: Inhibition of recombinant ERK1 expressed in Escherichia coli.

Activity calls are given as the source filed them. No cut-off for these calls is given here. Bounds are passed on as bounds.

Chain of Mitogen-activated protein kinase 3 (P27361 whole entry): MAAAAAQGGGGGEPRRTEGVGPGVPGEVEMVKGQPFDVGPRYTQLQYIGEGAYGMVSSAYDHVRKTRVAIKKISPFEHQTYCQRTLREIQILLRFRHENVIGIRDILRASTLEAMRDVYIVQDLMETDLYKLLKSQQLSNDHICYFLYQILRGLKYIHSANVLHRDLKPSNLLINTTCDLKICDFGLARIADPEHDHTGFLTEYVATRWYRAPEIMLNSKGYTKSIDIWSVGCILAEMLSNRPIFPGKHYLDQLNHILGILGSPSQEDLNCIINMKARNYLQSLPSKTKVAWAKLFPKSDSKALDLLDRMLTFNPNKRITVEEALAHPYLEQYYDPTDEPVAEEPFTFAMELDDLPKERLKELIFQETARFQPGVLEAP

A word on the IC50: it is the concentration that gives 50% inhibition. For `Cn1cc(C2=C(c3cn(CCCO)c4ccccc34)C(=O)NC2=O)c2ncccc21`, in assay [1], the IC50 turned out to be 1.14 µM.

Take `O=C1NC(=O)C(n2ccc3ncccc32)=C1c1cn(CCCn2ccnc2)c2cc(Br)ccc12`: in assay [2], the result was inactive. Also, in assay [1], the IC50 was determined as 0.95 µM.

Take `O=C1NC(=O)C(n2ccc3ncccc32)=C1c1cn(CCCN2CCOCC2)c2ccccc12`: the IC50 in assay [1] came out at 1.79 µM.

Take `CN(C)CCCn1cc(C2=C(n3ccc4ncccc43)C(=O)NC2=O)c2ccc(Br)cc21`: in assay [1], the IC50 was determined as 2.26 µM.

As for `O=C1NC(=O)C(n2ccc3ncccc32)=C1c1cn(CCCn2ccnc2)c2ccc(Br)cc12`, the result in assay [2] was Active. Besides, the IC50 in assay [1] is 0.14 µM; in assay [3], greater than 40 µM; in assay [4], greater than 40 µM; on Aurora kinase A, greater than 40 µM; in assay [5], greater than 40 µM; in assay [6] it was greater than 40 µM.

Turning to `O=C1NC(=O)C(n2ccc3ncccc32)=C1c1c[nH]c2ccccc12`, the IC50 in assay [1] is 30.6 µM.

Turning to `O=C1NC(=O)C(n2ccc3ncccc32)=C1c1cn(CCn2ccnc2)c2ccccc12`, the outcome in assay [2] was inactive. In addition, the IC50 in assay [1] is 0.26 µM; in assay [3], greater than 40 µM; in assay [4], greater than 40 µM; at Aurora kinase A, greater than 40 µM; in assay [5], greater than 40 µM; in assay [6] it was greater than 40 µM.

`Cn1cc(C2=C(c3cn(CCCN4CCOCC4)c4ccccc34)C(=O)NC2=O)c2ncccc21`: in assay [2], the result was Active. The IC50 in assay [1] is 0.76 µM; in assay [3], greater than 40 µM; in assay [4], greater than 40 µM; on Aurora kinase A, greater than 40 µM; in assay [5] it was greater than 40 µM; in assay [6], greater than 40 µM.

For `Cn1cc(C2=C(c3cn(CCCn4ccnc4)c4ccccc34)C(=O)NC2=O)c2ncccc21`, the IC50 in assay [1] turned out to be 0.66 µM.

As for `Cn1cc(C2=C(c3cn(CCN4CCOCC4)c4ccccc34)C(=O)NC2=O)c2ncccc21`, the IC50 in assay [1] was found to be 0.9 µM.

Consider `CN(C)CCCn1cc(C2=C(n3ccc4ncccc43)C(=O)NC2=O)c2ccc(F)cc21`, for which the IC50 in assay [1] is 12.4 µM.

Turning to `O=C1NC(=O)C(n2ccc3ncccc32)=C1c1cn(CCCN2CCCCC2)c2ccccc12`, the IC50 in assay [1] turned out to be 12.4 µM.

In the case of `CN(C)CCCn1cc(C2=C(n3ccc4ncccc43)C(=O)NC2=O)c2ccccc21`, the IC50 in assay [1] is 13.6 µM.

With `O=C1NC(=O)C(n2ccc3ncccc32)=C1c1cn(CCCn2ccnc2)c2ccccc12`, the IC50 in assay [1] is 0.55 µM.

For `O=C1NC(=O)C(n2ccc3ncccc32)=C1c1cn(CCCCn2ccnc2)c2ccccc12`, the outcome in assay [2] was inactive. In assay [1], the IC50 was 0.85 µM.

`O=C1C(c2cn(CCCn3ccnc3)c3ccccc23)=C(n2ccc3ncccc32)C(=O)N1c1ccccc1`: in assay [1], the IC50 is greater than 73.3 µM.

As for `O=C1NC(=O)C(n2ccc3ncccc32)=C1c1cn(CCCn2ccnc2)c2cc(F)ccc12`, the IC50 in assay [1] is 0.31 µM.

Regarding `COc1ccc2c(c1)c(C1=C(n3ccc4ncccc43)C(=O)NC1=O)cn2CCCN(C)C`, the IC50 in assay [1] came to 22.5 µM.

For `COc1ccc2c(c1)c(C1=C(n3ccc4ncccc43)C(=O)NC1=O)cn2CCCn1ccnc1`, the result in assay [2] was inactive. In addition, the half-inhibitory concentration (IC50) in assay [1] was determined as 0.48 µM.
